In the library only some 2.8% were active in any assay of this set; here they are far more common.
ARFGAP1 inhibitor – inhibits rat ARF GTPase activating protein 1; AID 651572; inhibition, % at 16.5 µM; Q62848; Arfgap1-stimulated ARF1 GTP hydrolysis, GDP FP detection; 0.26% of 360,000 active;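 active = inhibition above a per-plate limit, mean inhibition of low control wells plus 3 SD, cut at about 25% in these data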;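 note: 0% = DMSO wells with enzyme and 100% = wells lacking Arfgap1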
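System: truncated rat Arfgap1 GAP domain / Medium: HEPES-based buffer, pH 7.5 / Also added: N-terminally truncated human ARF1-GTP substrate / Incubation: enzyme reaction 120 min at 25 °C after 20 min preincubation / Measured by: FP of antibody-bound GDP Alexa 633 tracer, ex 620/em 688 nm / Replicates: singlicate, each compound tested once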
PAFAH2 FP inh – inhibitors of human PAFAH2; recombinant PAFAH2, FP-rhodamine activity probe, fluorescence polarization; inhibition, % at 3.39 µM; Q99487; AID 492956; 0.99% of 340,000 active;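 active = inhibition above the mean over all tested compounds plus 3 SD, cut at about 30% in these data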;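 note: inhibitors block probe labeling of enzyme so polarization drops; 0% = enzyme with DMSO and 100% = wells lacking PAFAH2 protein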
PAFAH1B3 inh – blocks human PAF acetylhydrolase 1B catalytic subunit 3; inhibition, % at 3.39 µM; Q15102; recombinant PAFAH1B3, FP-rhodamine probe, fluorescence polarization; 0.28% of 340,000 active;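 active = inhibition above the screen-wide average of all tested compounds plus 3 SD, cut at about 25% in these data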;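 note: 0% = enzyme with DMSO only and 100% = wells lacking PAFAH1B3 protein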
Target sequence (Q15102 whole entry, looked up): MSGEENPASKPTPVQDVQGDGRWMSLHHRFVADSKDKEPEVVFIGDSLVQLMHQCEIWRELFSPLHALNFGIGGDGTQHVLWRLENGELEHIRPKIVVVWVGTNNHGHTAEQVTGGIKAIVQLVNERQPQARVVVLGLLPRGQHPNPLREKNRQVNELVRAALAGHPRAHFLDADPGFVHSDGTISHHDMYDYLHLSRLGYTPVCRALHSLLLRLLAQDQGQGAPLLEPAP
ASAP1 GAP inh – ASAP1 ArfGAP inhibition; 0.19% of 360,000 active; Q9ULH1; inhibition, % at 16.5 µM; ASAP1-stimulated ARF1 GTP hydrolysis, GDP FP detection; in the data active = inhibition above about 25%;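 note: 0% = vehicle with enzyme and substrate and 100% = no enzyme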
Target sequence (Q9ULH1 325-724 limits assumed): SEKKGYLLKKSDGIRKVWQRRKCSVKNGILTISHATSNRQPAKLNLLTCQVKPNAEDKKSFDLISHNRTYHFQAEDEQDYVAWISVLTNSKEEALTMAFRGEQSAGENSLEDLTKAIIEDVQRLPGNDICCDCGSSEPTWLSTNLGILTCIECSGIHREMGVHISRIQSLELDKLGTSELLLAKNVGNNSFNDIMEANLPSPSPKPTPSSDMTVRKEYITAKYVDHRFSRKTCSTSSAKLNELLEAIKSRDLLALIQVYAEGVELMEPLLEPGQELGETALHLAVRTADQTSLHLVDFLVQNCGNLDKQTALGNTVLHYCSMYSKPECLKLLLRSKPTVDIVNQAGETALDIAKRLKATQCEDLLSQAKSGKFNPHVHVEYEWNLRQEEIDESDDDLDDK
pPAFAH FP inh – pPAFAH (human) enzyme inhibition. Q13093. recombinant pPAFAH, FP-rhodamine probe fluorescence polarization. inhibition, % at 3.39 µM. 1.5% of 330,000 active;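 active = inhibition above the mean inhibition across the screen plus 3 SD, cut at about 25% in these data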;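 note: inhibitors block binding of the rhodamine activity-based probe so polarization drops; 0% = enzyme with DMSO and 100% = wells lacking pPAFAH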
PAFAH1B2 inh – inhibitors of human PAFAH1B2; P68402; recombinant PAFAH1B2, FP-rhodamine activity probe, fluorescence polarization; inhibition, % at 3.39 µM; 1.2% of 340,000 active; AID 492953;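 active = inhibition above the mean of all tested compounds plus 3 SD, cut at about 24% in these data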;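 note: 0% = enzyme with DMSO and 100% = wells lacking PAFAH1B2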
ARFGAP1 confirm – rat ARFGAP1 inhibition, confirmed; ARFGAP1-stimulated ARF1 GTP hydrolysis, GDP tracer FP; AID 651608; inhibition, % at 16.5 µM; shares compounds with ARFGAP1 inhibitor; 30% of 890 active;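 active = average inhibition over triplicates above the hit cutoff set in the earlier primary screen, cut at about 25% in these data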;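 note: 0% = Arfgap1 plus ARF1-GTP with DMSO and 100% = wells lacking Arfgap1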
Active calls of the source: *; · = no result given.

SMILES	ARFGAP1 inhibitor	PAFAH2 FP inh	PAFAH1B3 inh	ASAP1 GAP inh	pPAFAH FP inh	PAFAH1B2 inh	ARFGAP1 confirm
Cc1cc(=O)[nH]c(Nc2cccc(F)c2)n1	-7.8	-1.2	9.8	8.6	-2.0	-2.8	·
CC1(OC(=O)c2ccc(Cl)nc2)C(=O)C=C2C=C3CCCN3C=C2C1=O (centres undefined)	-5.2	11.5	14.0	-10.9	15.1	10.7	·
CN1CCN(c2ccc(Cl)cc2NC(=O)/C=C/c2ccc(F)cc2)CC1	25.1*	-0.9	-6.0	16.9	-10.3	-0.7	8.8
O=C(COC(=O)c1ccccc1)NCCCCc1ccccc1	4.2	·	·	3.4	·	·	·
COC(=O)c1c(NC(=O)C2CC=CCC2C(=O)O)sc(C(N)=O)c1C (centres undefined)	25.2*	2.0	1.9	2.1	11.5	-2.3	4.1
NC(=O)c1ccc(NC(=O)COC(=O)/C=C/c2cn(-c3ccccc3)nc2-c2cccnc2)cc1	30.0*	-52.4	-13.4	12.2	-10.7	-11.9	45.9*
Cc1cc(OCC(=O)Nc2cccnc2)c2c(C)c(C)c(=O)oc2c1	28.8*	-6.3	4.3	20.3	2.7	0.5	29.8*
O=Nc1c(O)ccc2cc(S(=O)(=O)O)ccc12	·	4.0	22.6	·	·	9.6	·
O=C(NCc1ccccc1)C(c1ccc(-c2ccccc2)cc1)n1c(=O)c(-c2ccco2)nc2ccccc21 (centres undefined)	11.2	·	·	-1.4	·	·	·
Cc1[nH][nH]c(=O)c1C(c1c(C)[nH][nH]c1=O)c1cn(C)c2ccccc12	25.4*	7.8	4.1	1.3	·	5.1	0.8
O=C(COc1ccc(Cl)cc1)Nc1ccc2c(c1)CCC2	29.6*	-1.6	1.2	-6.6	-1.9	1.7	8.2
CC1CCCC(C)N1/N=C/c1ccccc1Br (centres undefined)	-3.8	1.5	-4.4	6.5	1.9	-4.1	·
COc1cc(C(O)c2nc(-c3cc4ccccc4o3)cs2)ccc1F (centres undefined)	28.4*	·	·	17.4	·	·	7.0
Cc1ccccc1NC(=O)Cn1cnc2c(oc3ccccc32)c1=O	-10.6	-2.9	-1.6	-19.9	2.3	2.6	·
CCOC(=O)Cn1c(=O)oc2cc(S(=O)(=O)NC3CCCCC3)ccc21	·	-1.3	-8.2	·	5.9	4.9	·
O=C(CSCc1ccc(Br)cc1)Nc1ccc(S(=O)(=O)N2CCOCC2)cc1	-3.0	1.7	-0.1	8.4	2.1	13.6	·
COc1ccc(NC(=O)Nc2nnc(-c3ccco3)s2)cc1	34.9*	-1.7	0.9	6.0	4.0	1.8	-3.5
C[C@H](CO)N1C[C@H](C)[C@H](CN(C)C)Oc2ccc(NS(=O)(=O)c3ccc(F)cc3)cc2CC1=O	2.4	1.4	0.1	3.8	16.7	4.4	·
Cc1ccc(-n2nc3ccc(NC(=O)c4ccco4)cc3n2)cc1	30.1*	-5.1	-8.5	-6.1	-0.4	-4.7	12.9
CN1C(=O)c2ccc(NC(=O)c3c(C(=O)O)cccc3[N+](=O)[O-])cc2C1=O	25.7*	4.7	5.6	2.6	-5.2	1.6	3.6
COc1cc(/C=C2\SC(N)=NC2=O)ccc1OCC(=O)Nc1ccc(C)cc1	45.0*	4.2	-11.9	19.9	0.4	-2.2	72.0*
O=C(COC(=O)c1ccccc1F)Nc1ccc(S(=O)(=O)N2CCOCC2)cc1	26.8*	1.6	5.3	13.8	8.1	5.9	6.3
COCCCn1c(C)cc(C(=O)CN2c3cccc4cccc(c34)S2(=O)=O)c1C	32.5*	7.6	1.1	24.5	2.2	2.3	36.2*
Cc1ccc(C(=O)N(C)[C@H]2C[C@H]3c4[nH]c5c(-c6ccccc6)cccc5c4CCN3C(=O)[C@H]2[C@H](C)O)cc1	15.0	·	·	10.7	·	·	·
O=C(COc1ccc(Cl)cc1Cl)NCCSc1ccc(Cl)cc1	29.2*	-3.9	3.2	3.6	20.5	9.4	-2.3
SMILES	ARFGAP1 inhibitor	PAFAH2 FP inh	PAFAH1B3 inh	ASAP1 GAP inh	pPAFAH FP inh	PAFAH1B2 inh	ARFGAP1 confirm
O=C(N/N=C/c1ccc2c(c1)OCO2)C(=O)Nc1ccccc1Cl	3.1	-6.3	16.0	-12.5	·	-5.9	·
Cc1ccc(S(=O)(=O)N2CCN(C(=O)COC(=O)c3cccnc3Cl)CC2)c(C)c1	-18.2	-2.7	7.2	-4.8	2.8	-0.2	·
O=S1(=O)N[C@H](Cc2ccccc2)COc2cccc(N3CCCCC3)c21	8.2	·	·	2.3	·	·	·
CC(C)Cc1csc(NC(=O)c2ccccc2Cl)c1C(=O)O	-5.9	4.5	1.8	-1.7	-0.2	2.5	·
O=C(COC(=O)c1ccc(S(=O)(=O)N2CCCCC2)cc1)NC1CCCCC1	1.8	·	·	1.6	·	·	·
COc1ccc(NC(=O)c2cccc3c(-c4cnn(C)c4)coc23)cc1	29.6*	·	·	18.9	·	·	29.9*
CCCNC(=O)c1ccc(SC)cc1OC	-7.8	7.4	5.3	6.1	1.6	6.7	·
CC(=O)c1ccc(NS(=O)(=O)c2ccc3c(c2)N(C(C)=O)CCO3)cc1	-5.2	7.5	-2.3	5.8	0.9	1.5	·
CCN1CCN(c2ccc(S(=O)(=O)N3CCOCC3)cc2NC(=O)/C=C/c2ccc(OC)cc2OC)CC1	33.2*	-1.9	3.5	21.1	7.6	3.7	22.8
COc1ccc(C(=O)N2CCC(C)(C(=O)O)C2)c(OC)c1 (centres undefined)	25.6*	·	·	4.1	·	·	-5.5
O=C(N/N=C/c1c[nH]c2ccccc12)c1[nH]c2ccc(Br)cc2c1-c1ccccc1	29.5*	3.7	-5.3	0.6	·	-3.7	16.6
O=c1cc(O)nc(SCc2ccccc2)n1-c1ccccc1	-1.4	9.1	0.2	-6.6	10.7	-5.8	·
O=c1c2c(C(F)(F)F)cc(C(F)(F)F)nc2[nH]n1-c1ccccc1	3.4	-0.7	5.7	15.2	4.6	0.0	·
Cc1cc(=O)oc2cc(OCc3ccc(C(=O)OCC(=O)Nc4ccccc4OC(F)F)cc3)ccc12	41.9*	2.7	-14.7	14.7	9.7	-3.2	50.0*
COc1ccc(C2CC(c3cccc(F)c3)=NN2c2ccc(S(N)(=O)=O)cc2)cc1 (centres undefined)	15.3	-4.1	10.4	12.4	14.8	2.1	·
CCOC1=C2[C@H](c3ccc(Cl)cc3)N(S(=O)(=O)c3ccc(C)cc3)C[C@H]2n2c(=O)n(-c3ccccc3)c(=O)n2C1	-10.2	·	·	-0.7	·	·	·
O=C(COC(=O)/C=C/c1ccc(C(F)(F)F)cc1)NC1CCCC1	6.8	19.9	2.4	1.8	10.3	-3.5	·
COc1cc2c3c(c1OC)C1(C=CC(=O)C=C1)CC3N(C(C)=O)CC2 (centres undefined)	29.4*	1.4	-6.0	-16.5	5.8	-1.9	7.5
COc1ccccc1CNC(=O)CSc1nc(N)c(C#N)c(-c2cccs2)c1C#N	42.2*	0.2	0.6	-11.2	-4.8	4.8	30.2*

Screening results: PubChem BioAssay, The Scripps Research Institute Molecular Screening Center
